Each structure is given as a SMILES string.

This data set can be described thus: Toxicity liver stage against HepG2, at 10uM. Type of data set: cell-based. Also noted: test concentration 10 uM, cell line HepG2-A16-CD81EGFP. The note with it: human, HepG2-A16-CD81EGFP cells; read-out: INHIBITION
Summed up:
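Uninfected HepG2-A16-CD81EGFP cells, 3 × 10^3 per well, 1536-well, plated on prespotted compound at 10 μM final, parasite-free screening media added to match infected plates; puromycin 10 μM positive, DMSO 0.5% negative; run in parallel with 48 h PbLuc assay at 37 °C, 5% CO2; viability by CellTiter-Glo luminescence, normalized to controls.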
As for `CCC(=O)Nc1cccc(OCC(=O)N[C@@H]2C[C@@H]3CC[C@H]2C3)c1`, the cytotoxicity at 10 µM is -1.03%. The value for `Cc1cnc2c(c1NCc1ccncc1)c(=O)n(C)c(=O)n2C` was -10.7%; that for `CCC(CNS(C)(=O)=O)Oc1ccccc1F` (configuration not stated) was -6%. With `Cc1cc(N2CCc3cnc(C)nc3C2)n2nc(C(F)(F)F)nc2n1`, the cytotoxicity at 10 µM was found to be 0.769%. The value for `Cc1ccc(OCc2nc(CNCCn3cccn3)cs2)cc1` was 0.979%; that for `O=C(COCCOc1ccccc1)NC1CCN(c2ncccn2)CC1` was -4.9%.

As for `Cc1ccc(C)c(OCC(=O)NC2CCN(c3ccccn3)CC2)c1`, the cytotoxicity at 10 µM was -3.42%.

As for `CCC[C@H]1CN(CCS(C)(=O)=O)C[C@@H]1NC(=O)c1cc(CC)on1`, the cytotoxicity at 10 µM is -2.42%.

For the compound `Cn1nnc2c(N3CC(C(=O)NCc4ccccc4F)C3)ncnc21`, the cytotoxicity at 10 µM was 0.447%. The value for `Cc1ncsc1C(=O)NC1CCN(CC(=O)NCc2ccccc2)CC1` was -4.62%; that for `O=C(Cc1ccccn1)N1CCN(C(=O)CC2CCCC2)CC1` was -10.5%; that for `CCc1cc2cc(OC)c(OC)cc2nc1SCCN1CCCCC1` was -4.82%. The value for `Nc1nc(CN2CCOC(Cn3cccn3)C2)nc2ccccc12` (configuration not stated) was -20.4%.

For `O=C(NCC(=O)N1CC2(CCCC2)c2c(F)cccc21)C1CC1`, the cytotoxicity at 10 µM was -3.47%. The value for `c1cnn(CC2CCCCN2Cc2noc(C3CC3)n2)c1` (configuration not stated) was -3.48%; that for `CCN1C(=O)C2(CCN(CCN(C)C)CC2)c2ccccc21` was -112%. The value for `CC(C)OCCCNC(=O)Nc1cccc2ncccc12` was 2.96%; that for `CN(C)c1ccc(NC(=O)N2CCc3sccc3C2)cn1` was -4.16%; that for `c1ccc(CO[C@@H]2C[C@H]3CN(c4ncccn4)CCN3C2)nc1` was -7.49%. The value for `COc1ccc(C(=O)C2CCCN(c3cc(OC)ncn3)C2)c(C)c1` (configuration not stated) was 48%. Regarding `CC(NCCc1nccn1Cc1ccccc1)c1ccsc1` (configuration not stated), the cytotoxicity at 10 µM was 8.4%. As to `CC(N)Cc1ccccc1Sc1ccc(O)cc1` (configuration not stated), the cytotoxicity at 10 µM was 3.76%.

As for `CC(C)[C@@H]1CN(C(=O)NCCc2ccccc2)C[C@H]1NS(=O)(=O)N(C)C`, the cytotoxicity at 10 µM was 3.08%. The value for `Cc1noc(C)c1CCC(=O)N[C@@H]1CCC[C@@H](Oc2cccnc2)[C@@H]1O` was -0.903%; that for `O=C(NCc1ccco1)C1CCCN1Cc1nc(-c2ccco2)no1` (configuration not stated) was -6.46%; that for `c1nc(COCC2CC2)c2n1CCCN(CC1CC1)C2` was -4.77%. The value for `CCn1cc(-c2cc(-c3cc(CC(=O)O)cs3)nc(N)c2C#N)c(C)n1` was 1.16%. The value for `Cc1nn(C)c2cnn(CC(=O)NCc3ccc4c(c3)OCO4)c12` was 4.45%; that for `CN(C)Cc1cnc(CC2CCN(CCc3ccccc3)CC2)cn1` was -6.07%. Take `COc1ccc(N(C)C(=O)C2CN(C)CCO2)cc1F` (configuration not stated): the cytotoxicity at 10 µM was -41.8%. On to `O=C(CCc1ccco1)Nc1cccc(S(=O)(=O)C(F)F)c1`, for which the cytotoxicity at 10 µM is -42.5%. The value for `CC(C)(C)c1ncc2c(n1)CN(c1cc(NCCO)nc(N)n1)C2` was 3.5%; that for `CC(C)c1cc(C(=O)N2CCCN(Cc3ccccc3)CC2)n[nH]1` was -5.41%; that for `Cc1cnc(C)c(-c2cc(O)c3c(c2)CN(c2ncccn2)CCO3)n1` was 6.13%. The value for `CC(C)c1cc(NCC2(CO)CCC2)ncn1` was 4.66%; that for `O=C(c1ccco1)N1CCCC2(C1)CN(c1nncs1)CCO2` (configuration not stated) was -99.3%; that for `Cn1c(C(=O)NS(C)(=O)=O)ccc1-c1ccccc1` was -6.85%.

For the compound `Cc1ccc(NC(=O)N2CCOC(C(N)=O)C2)cc1C(F)(F)F` (configuration not stated), the cytotoxicity at 10 µM was -146%.

For the compound `CC(C)c1ncc(CN2CCC(CO)C2)cn1` (configuration not stated), the cytotoxicity at 10 µM was -25.8%. The value for `CC(C)(C)c1nc(C(C)(C)NC(=O)C2CC(=O)N(CC3CC3)C2)no1` (configuration not stated) was -5.4%; that for `c1cnc(-c2nc(CN3CCC(c4ccn[nH]4)CC3)cs2)nc1` was -2.97%. Take `O=C(NC1CCNC1)C1(N2CCCCC2)Cc2ccccc2C1` (configuration not stated): the cytotoxicity at 10 µM is -5.76%. The value for `NC(=O)NCC(=O)N1CCC2(CC1)c1ccccc1CC2O` (configuration not stated) was 4.22%; that for `O=S(=O)(CCSc1nccn1C1CC1)c1ccccc1` was -4.63%. For the compound `O=C(c1c[nH]c2ncccc12)N(Cc1ccco1)C1CCCC1`, the cytotoxicity at 10 µM is 2.07%. Regarding `CSc1c(CC(=O)O)n(C)c2ccccc12`, the cytotoxicity at 10 µM was found to be 3.79%. The value for `CC(C)C1=NOC2(CCN(C(=O)C3CCCC3)CC2)C1` was 6.69%; that for `Cc1nccn1-c1ccc(C(C)Nc2cnn(C)c(=O)c2Cl)cc1` (configuration not stated) was 18.7%. The value for `COc1ccc2c(c1)nc1n2[C@@H](CNCc2ncccc2C)COC1` was 3.1%; that for `c1csc(-c2cc(CN3CCN(c4nccs4)CC3)no2)c1` was 13.2%. The value for `CCOc1ccc(Cl)c(C(=O)NCc2ccc(C(=O)NC)cc2)n1` was -9.88%; that for `CN(Cc1cc(-c2cccnc2)no1)C(=O)c1cccn1C` was -1.1%; that for `Cc1cc(C2CCCN(S(=O)(=O)c3cn[nH]c3)C2)ccn1` (configuration not stated) was -1.77%.

Turning to `Cc1ccc(F)c(OC2(C(=O)O)CCN(C(=O)c3ccncc3)CC2)c1`, the cytotoxicity at 10 µM was 5.03%. The value for `Cc1cc(N2CCCN(c3ccnc(C)c3)CC2)ccn1` was -0.943%.

With `CCOC(=O)N1CCN(CC(=O)Nc2ccc(F)cc2Cl)CC1`, the cytotoxicity at 10 µM was 6%. The value for `COc1ccc(CN2C[C@H](OCC3CCOCC3)[C@H]3COC[C@H]32)cc1` was -9.78%. The value for `COCc1ccc(C(=O)N2CC[C@H](O)[C@@H](n3ccnc3)CC2)cc1` was -12.1%; that for `Cc1cc(NC(=O)CCNC(C)(C)c2nc(C)c(C)s2)no1` was 11.7%; that for `Cn1nnnc1SCCNC(=O)C1CCN(C(=O)C2CCCC2)CC1` was -11.8%. The value for `CSCc1cccc(S(=O)(=O)N2CCCC2)c1` was 8.49%. `CN1CCN(C(=O)c2cc[nH]c(=O)c2)Cc2ccccc21`: the cytotoxicity at 10 µM is -18.1%. The value for `Cc1cccc(CN2C[C@@H]3COC[C@]3(CNC(=O)c3ccccc3)C2)n1` was -0.0606%; that for `OC(c1cccs1)C1CCN(c2ncccn2)CC1` (configuration not stated) was -52.5%. The value for `COc1ccc(S(=O)(=O)NC(=O)c2cscn2)cc1C` was 6.84%; that for `CC(C)(C)OC(=O)N1CC(CC(=O)NCc2ccsc2)C1` was 5.18%. For the compound `CCN(CC)CCNCc1cc(O)c2cc(C)ccc2n1`, the cytotoxicity at 10 µM turned out to be 0.749%. For the compound `Cc1cccc(S(=O)(=O)N2C[C@@H]3C[C@H](C(=O)NC4CCC4)[C@H](C2)O3)c1`, the cytotoxicity at 10 µM was -1.74%. The value for `CC(C)Cc1cc(NC(=O)N2CCC(Oc3cccnc3)C2)n(C)n1` (configuration not stated) was -4.71%; that for `O=C(NCc1cccnc1N1CCc2ccccc2C1)c1cc(=O)[nH][nH]1` was 6.99%. The value for `Cc1ccsc1CNC(=O)N(C)Cc1cnn(C)c1` was -6.25%; that for `O=C(NCc1nn(-c2ccccc2)c2c1CCC2)NCC1COCCO1` (configuration not stated) was -3.39%; that for `Cc1ccc(CNCCCNS(C)(=O)=O)c(Br)c1` was 3.36%. The value for `CC(C)(CNC1CCCN(Cc2ccccc2F)C1)CN1CCOCC1` (configuration not stated) was 6.21%; that for `Cc1noc(C2CCCN(Cn3cc(Cl)cn3)C2)n1` (configuration not stated) was 2.42%; that for `NC(=O)CSCC(=O)NC1(c2cccc(Br)c2)CC1` was -13.9%.

`Cc1c(F)cc(C(=O)O)cc1S(=O)(=O)Nc1cccc(C(F)F)c1`: the cytotoxicity at 10 µM was -1.35%. The value for `COc1ccc(C(=O)NCCN2CCC(c3cccs3)CC2)cc1OC` was -0.493%. With `O=C(NCc1cc[nH]n1)NCC(c1ccco1)N1CCCC1` (configuration not stated), the cytotoxicity at 10 µM is 13.6%. The value for `CCCc1cc(NC2CCc3ncnn3C2)n2ncnc2n1` (configuration not stated) was -4.17%.

`Cc1n[nH]c(C)c1CN(C)C(C(=O)O)c1ccc2c(c1)OCO2` (configuration not stated): the cytotoxicity at 10 µM is 6.86%. The value for `CC(C)N(C)Cc1cnc2n1CCN(C(=O)NC1CCCC1)C2` was 4.14%. Take `Cc1cccc(COCC2c3nnn(C)c3CCN2Cc2ccoc2)n1` (configuration not stated): the cytotoxicity at 10 µM was -142%. The value for `Cc1cnn(CC2CCCN2C(=O)c2c(C)noc2C)c1` (configuration not stated) was -6.02%; that for `O=C(NCCNc1ncccn1)C1CCN(C(=O)c2ccoc2)CC1` was -12.6%. The value for `Cc1ccc(CNC(=O)NC2CCN(CC(F)F)CC2)cc1` was -6.25%; that for `CC(=O)Nc1nc(C(=O)NC(C)c2ccc3c(c2)OCCO3)cs1` (configuration not stated) was 0.409%; that for `CC(C)OC(=O)N1C[C@@H]2CC[C@H]1CN(Cc1cccnc1)C2` was 0.189%.

`CN(C)S(=O)(=O)c1ccc(CN2CCC(C(N)=O)CC2)o1`: the cytotoxicity at 10 µM turned out to be 0.214%. The value for `Cc1ccc(-c2nnc(CNC(=O)c3cccnc3)o2)cn1` was -2.72%; that for `Clc1ccc(C(CNCc2ccncc2)n2cccn2)cc1` (configuration not stated) was 6.73%; that for `O=C(c1ccc(O)nc1)N1CCN(C(=O)c2ccc(F)cc2F)CC1` was -1.35%. The value for `COc1ccnc(N2CCN(C(=O)Cc3ccn(C(C)C)n3)CC2)n1` was -16.2%; that for `Cn1cccc1C(=O)NCc1cnc2n1CCN(CC1CCOCC1)C2` was -105%. As to `O=C(CCN1CCCCO1)N1CCC(CO)(CCc2ccccc2)CC1`, the cytotoxicity at 10 µM came to 9.71%. For `CCN1CC(C(=O)NC(C)(C)C)CC1=O` (configuration not stated), the cytotoxicity at 10 µM was -2.91%. Take `CN(C)S(=O)(=O)Nc1ccc(Oc2ccc3c(c2)OCO3)cc1`: the cytotoxicity at 10 µM was 1.43%.

Source of the values: ChEMBL document CHEMBL4513216, “Probing the Open Global Health Chemical Diversity Library for Multistage-Active Starting Points for Next-Generation Antimalarials” (ACS Infect Dis, 2020).
